According to ChEMBL document CHEMBL1131139, “Synthesis and antibacterial activity of ketolides (6-O-methyl-3-oxoerythromycin derivatives): a new class of antibacterials highly potent against macrolide-resistant and -susceptible respiratory pathogens” (1998):
In brackets after ≈: the same amount, converted by molar mass.

Key:
Format in all cases: functional
Escherichia coli = test: In vitro inhibitory activity against Escherichia coli (250 UC5)
Outline: (§1)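 Two-fold agar dilution on Mueller-Hinton agar (pH 7.4). Inoculum from overnight plate cultures suspended in Mueller-Hinton broth, adjusted to 10^9 CFU/mL, diluted 1:200 and spotted by multipoint inoculator at about 10^4 CFU/spot. Plates incubated 37 °C for 20 h. MIC taken as lowest concentration with no visible growth.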

Staphylococcus aureus [1] = test: In vitro inhibitory activity against Staphylococcus aureus (EryRi 011GO25i); outline: as §1
Staphylococcus aureus [2] = test: In vitro inhibitory activity against Staphylococcus aureus (EryRc 011CB20); outline: as §1
[3] = system: Staphylococcus epidermidis; test: In vitro inhibitory activity against Staphylococcus epidermidis (EryRi 012GO11i); outline: as §1
Staphylococcus aureus [4] = test: In vitro inhibitory activity against Staphylococcus aureus (011UC4); outline: as §1
Streptococcus pyogenes = test: In vitro inhibitory activity against Streptococcus pyogenes (02A1UC1); outline: as §1
Streptococcus pneumoniae [5] = test: In vitro inhibitory activity against Streptococcus pneumoniae (EryRi 030SJ5i); outline: as §1
Haemophilus influenzae [6] = test: In vitro inhibitory activity against Haemophilus influenzae (351CB12); outline: as §1
Haemophilus influenzae [7] = test: In vitro inhibitory activity against Haemophilus influenzae (351HT3); outline: as §1
Streptococcus pneumoniae [8] = test: In vitro inhibitory activity against Streptococcus pneumoniae (032UC1); outline: as §1
Streptococcus pneumoniae [9] = test: In vitro inhibitory activity against Streptococcus pneumoniae (EryRc 030SJ1); outline: as §1

SMILES	MIC (Escherichia coli)	MIC (Staphylococcus aureus [1])	MIC (Staphylococcus aureus [2])	MIC [3]	MIC (Staphylococcus aureus [4])	MIC (Streptococcus pyogenes)	MIC (Streptococcus pneumoniae [5])	MIC (Haemophilus influenzae [6])	MIC (Haemophilus influenzae [7])	MIC (Streptococcus pneumoniae [8])	MIC (Streptococcus pneumoniae [9])
CC[C@H]1OC(=O)[C@H](C)C(=O)[C@H](C)[C@@H](O[C@@H]2O[C@H](C)C[C@H](N(C)C)[C@H]2O)[C@](C)(OC)C[C@@H](C)C2=NCCN3C(=O)O[C@@]1(C)[C@H]3[C@H]2C	40 µg/mL (≈ 62.7 µM)	0.6 µg/mL (≈ 0.941 µM)	40 µg/mL (≈ 62.7 µM)	0.3 µg/mL (≈ 0.47 µM)	0.3 µg/mL (≈ 0.47 µM)	0.08 µg/mL (≈ 0.125 µM)	40 µg/mL (≈ 62.7 µM)	5 µg/mL (≈ 7.84 µM)	5 µg/mL (≈ 7.84 µM)	0.02 µg/mL (≈ 0.0314 µM)	40 µg/mL (≈ 62.7 µM)
CC[C@H]1OC(=O)[C@H](C)C(=O)[C@H](C)[C@@H](O[C@@H]2O[C@H](C)C[C@H](N(C)C)[C@H]2O)[C@](C)(OC)C[C@@H](C)/C(=N\O[C@@H]2CCCN(Cc3ccc(-c4ccccc4)cc3)C2)[C@H](C)[C@@H](O)[C@]1(C)O	40 µg/mL (≈ 46.9 µM)	0.3 µg/mL (≈ 0.352 µM)	20 µg/mL (≈ 23.5 µM)	0.6 µg/mL (≈ 0.704 µM)	0.6 µg/mL (≈ 0.704 µM)	0.04 µg/mL (≈ 0.0469 µM)	0.3 µg/mL (≈ 0.352 µM)	10 µg/mL (≈ 11.7 µM)	40 µg/mL (≈ 46.9 µM)	0.3 µg/mL (≈ 0.352 µM)	5 µg/mL (≈ 5.87 µM)
CC[C@H]1OC(=O)[C@H](C)C(=O)[C@H](C)[C@@H](O[C@@H]2O[C@H](C)C[C@H](N(C)C)[C@H]2O)[C@](C)(OC)C[C@@H](C)/C(=N\OC2CCCN(C)C2)[C@H](C)[C@@H](O)[C@]1(C)O (stereo not given in full)	40 µg/mL (≈ 57.1 µM)	0.3 µg/mL (≈ 0.429 µM)	40 µg/mL (≈ 57.1 µM)	0.6 µg/mL (≈ 0.857 µM)	0.08 µg/mL (≈ 0.114 µM)	0.04 µg/mL (≈ 0.0571 µM)	40 µg/mL (≈ 57.1 µM)	10 µg/mL (≈ 14.3 µM)	10 µg/mL (≈ 14.3 µM)	0.02 µg/mL (≈ 0.0286 µM)	10 µg/mL (≈ 14.3 µM)
CCCNCCO/N=C1\[C@H](C)C[C@@](C)(OC)[C@H](O[C@@H]2O[C@H](C)C[C@H](N(C)C)[C@H]2O)[C@@H](C)C(=O)[C@@H](C)C(=O)O[C@H](CC)[C@@](C)(O)[C@H](O)[C@H]1C	40 µg/mL (≈ 58.1 µM)	0.3 µg/mL (≈ 0.436 µM)	40 µg/mL (≈ 58.1 µM)	0.15 µg/mL (≈ 0.218 µM)	0.15 µg/mL (≈ 0.218 µM)	0.04 µg/mL (≈ 0.0581 µM)	1.2 µg/mL (≈ 1.74 µM)	10 µg/mL (≈ 14.5 µM)	40 µg/mL (≈ 58.1 µM)	10 µg/mL (≈ 14.5 µM)	40 µg/mL (≈ 58.1 µM)
CC[C@H]1OC(=O)[C@H](C)C(=O)[C@H](C)[C@@H](O[C@@H]2O[C@H](C)C[C@H](N(C)C)[C@H]2O)[C@](C)(OC)C[C@@H](C)/C(=N\OCCNCCN(C)C)[C@H](C)[C@@H](O)[C@]1(C)O	40 µg/mL (≈ 55.8 µM)	5 µg/mL (≈ 6.97 µM)	40 µg/mL (≈ 55.8 µM)	1.2 µg/mL (≈ 1.67 µM)	0.6 µg/mL (≈ 0.837 µM)	0.15 µg/mL (≈ 0.209 µM)	10 µg/mL (≈ 13.9 µM)	20 µg/mL (≈ 27.9 µM)	40 µg/mL (≈ 55.8 µM)	0.15 µg/mL (≈ 0.209 µM)	40 µg/mL (≈ 55.8 µM)
CC[C@H]1OC(=O)[C@H](C)C(=O)[C@H](C)[C@@H](O[C@@H]2O[C@H](C)C[C@H](N(C)C)[C@H]2O)[C@](C)(OC)C[C@@H](C)C(=O)[C@H](C)[C@H]2N(NCCCc3cccc(Cl)c3)C(=O)O[C@]12C	40 µg/mL (≈ 51.3 µM)	0.08 µg/mL (≈ 0.103 µM)	40 µg/mL (≈ 51.3 µM)	0.04 µg/mL (≈ 0.0513 µM)	0.04 µg/mL (≈ 0.0513 µM)	0.02 µg/mL (≈ 0.0256 µM)	0.08 µg/mL (≈ 0.103 µM)	2.5 µg/mL (≈ 3.2 µM)	1.2 µg/mL (≈ 1.54 µM)	0.02 µg/mL (≈ 0.0256 µM)	2.5 µg/mL (≈ 3.2 µM)

Further compounds by falling MIC (Escherichia coli), results first:

MIC (Escherichia coli)	MIC (Staphylococcus aureus [1])	MIC (Staphylococcus aureus [2])	MIC [3]	MIC (Staphylococcus aureus [4])	MIC (Streptococcus pyogenes)	MIC (Streptococcus pneumoniae [5])	MIC (Haemophilus influenzae [6])	MIC (Haemophilus influenzae [7])	MIC (Streptococcus pneumoniae [8])	MIC (Streptococcus pneumoniae [9])	SMILES
40 µg/mL (≈ 67.9 µM)	40 µg/mL (≈ 67.9 µM)	40 µg/mL (≈ 67.9 µM)	40 µg/mL (≈ 67.9 µM)	40 µg/mL (≈ 67.9 µM)	40 µg/mL (≈ 67.9 µM)	40 µg/mL (≈ 67.9 µM)	10 µg/mL (≈ 17 µM)	10 µg/mL (≈ 17 µM)	40 µg/mL (≈ 67.9 µM)	40 µg/mL (≈ 67.9 µM)	CC[C@H]1OC(=O)[C@H](C)[C@@]2(O)O[C@@](C)(C[C@@H](C)/C(=N\O)[C@H](C)[C@@H](O)[C@]1(C)O)[C@H](O[C@@H]1O[C@H](C)C[C@H](N(C)C)[C@H]1O)[C@H]2C
40 µg/mL (≈ 66.4 µM)	1.2 µg/mL (≈ 1.99 µM)	40 µg/mL (≈ 66.4 µM)	0.6 µg/mL (≈ 0.995 µM)	0.3 µg/mL (≈ 0.498 µM)	0.15 µg/mL (≈ 0.249 µM)	40 µg/mL (≈ 66.4 µM)	1.2 µg/mL (≈ 1.99 µM)	20 µg/mL (≈ 33.2 µM)	0.08 µg/mL (≈ 0.133 µM)	40 µg/mL (≈ 66.4 µM)	CC[C@H]1OC(=O)[C@H](C)C(=O)[C@H](C)[C@@H](O[C@@H]2O[C@H](C)C[C@H](N(C)C)[C@H]2O)[C@](C)(OC)C[C@@H](C)/C(=N\O)[C@H](C)[C@@H](O)[C@]1(C)O
40 µg/mL (≈ 48.4 µM)	0.3 µg/mL (≈ 0.363 µM)	40 µg/mL (≈ 48.4 µM)	0.08 µg/mL (≈ 0.0968 µM)	0.08 µg/mL (≈ 0.0968 µM)	0.02 µg/mL (≈ 0.0242 µM)	0.08 µg/mL (≈ 0.0968 µM)	2.5 µg/mL (≈ 3.03 µM)	2.5 µg/mL (≈ 3.03 µM)	0.02 µg/mL (≈ 0.0242 µM)	20 µg/mL (≈ 24.2 µM)	CC[C@H]1OC(=O)[C@H](C)C(=O)[C@H](C)[C@@H](O[C@@H]2O[C@H](C)C[C@H](N(C)C)[C@H]2O)[C@](C)(OC)C[C@@H](C)C(=O)[C@H](C)[C@H]2N(CCCCc3ccnc4c(OC)cccc34)C(=O)O[C@]12C
40 µg/mL (≈ 53.6 µM)	0.6 µg/mL (≈ 0.804 µM)	40 µg/mL (≈ 53.6 µM)	0.3 µg/mL (≈ 0.402 µM)	0.08 µg/mL (≈ 0.107 µM)	0.04 µg/mL (≈ 0.0536 µM)	0.6 µg/mL (≈ 0.804 µM)	1.2 µg/mL (≈ 1.61 µM)	2.5 µg/mL (≈ 3.35 µM)	0.02 µg/mL (≈ 0.0268 µM)	40 µg/mL (≈ 53.6 µM)	CC[C@H]1OC(=O)[C@H](C)C(=O)[C@H](C)[C@@H](O[C@@H]2O[C@H](C)C[C@H](N(C)C)[C@H]2O)[C@](C)(OC)C[C@@H](C)C(=O)[C@H](C)[C@H]2N(CCCNc3ccccc3)C(=O)O[C@]12C
